Measured values from ChEMBL document CHEMBL1772948, “Chemistry and biology of macrolide antiparasitic agents” (J Med Chem, 2011).
≈ marks a conversion by molar mass, not a printed value. Calls of active or inactive are those of the source. The rule behind the calls is not given here.

Key:
[1] = test system: Toxoplasma gondii; test: Antiparasitic activity against green fluorescent protein expressing […] deficient Toxoplasma gondii RH assessed as parasite doubling time at 5 uM treated immediately after infection for 48 hrs followed by reinoculated into fresh HFF monolayers measured after 48 hrs; format: functional
Method in brief: (§1)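 HFF were grown on glass coverslips in 12-well plates and infected with 2×10^4 GFP tachyzoites per well. Compound was added with the inoculum; the first cycle ran 48 h, and the second cycle ran in fresh HFF without drug. Parasites per vacuole were counted by fluorescence microscopy, at least 50 random vacuoles per well, to derive doubling time. Three independent experiments.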

[2] = test system: Toxoplasma gondii; test: Antiparasitic activity against green fluorescent protein expressing hwgprt deficient Toxoplasma gondii RH infected in HFF assessed as reduction of ycf24/UPRT genes copy number ratio at 10 uM treated for 42 hrs starting 6 hrs after infection followed by reinoculated into fresh HFF monolayers measured after 48 hrs by RT-PCR analysis
[3] = test system: Toxoplasma gondii; test: Antiparasitic activity against green fluorescent protein expressing hwgprt deficient Toxoplasma gondii RH infected in HFF assessed as reduction of ycf24/UPRT genes copy number ratio at 0.1 uM treated for 48 hrs after 6 hrs infection followed by reinoculated into fresh HFF monolayers measured after 48 hrs by RT-PCR analysis; format: functional
Method in brief: (§2)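 Tachyzoites were seeded on confluent HFF monolayers in 6-well plates at 2×10^5 per well, in DMEM with 10% FBS and 1% PS at 37 °C, 5% CO2. After 6 h pre-infection, the medium was replaced with medium containing compound for 42 h. Released parasites were reinoculated into fresh HFF without drug for 48 h, collected by centrifugation, and measured by qPCR as the ratio of plastid ycf24 to nuclear UPRT copies. At least triplicate.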

[4] = test system: Toxoplasma gondii; test: Antiparasitic activity against yellow fluorescent protein expressing Toxoplasma gondii 2F-1 treated immediately after infection for 48 hrs followed by reinoculated into fresh HFF monolayers measured after 48 hrs; format: functional, organism-based; conditions: 2F-1, 48 h
Method in brief: (§3)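 Two-cycle protocol in HFF at 37 °C, 5% CO2, DMEM with 10% FBS. "0h": compound added with parasites, 48 h. "6h": parasites pre-incubated 6 h, uninvaded parasites removed, fresh medium with compound added, 42 h. Released tachyzoites were then harvested, purified and inoculated into fresh HFF without compound for the 2nd cycle. At least triplicate.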

[5] = test system: Toxoplasma gondii; test: Antiparasitic activity against clindamycin-resistant Toxoplasma gondii 4 infected in HFF assessed as reduction of ycf24/UPRT genes copy number ratio at 0.1 uM treated for 48 hrs immediately after infection followed by reinoculated into fresh HFF monolayers measured after 48 hrs by RT-PCR analysis; format: functional
Method in brief: (§4)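 Tachyzoites were seeded on confluent HFF in 6-well plates at 2×10^5 per well, in DMEM with 10% FBS and 1% PS at 37 °C, 5% CO2. Compound was added together with the parasite inoculum, and cultures ran 48 h. Harvested tachyzoites were reinoculated into fresh HFF without drug for a second cycle. Parasites were pelleted by centrifugation and the plastid ycf24 to nuclear UPRT copy ratio was read by qPCR (40 cycles, 94 °C 3 s / 60 °C 30 s). At least triplicate.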

[6] = test system: Toxoplasma gondii; test: Antiparasitic activity against clindamycin-resistant Toxoplasma gondii 4 infected in HFF assessed as reduction of ycf24/UPRT genes copy number ratio at 0.1 uM treated for 48 hrs after 6 hrs infection followed by reinoculated into fresh HFF monolayers measured after 48 hrs by RT-PCR analysis; format: functional; method in brief: as §2
[7] = test system: Toxoplasma gondii; test: Antiparasitic activity against clindamycin-resistant Toxoplasma gondii 4 infected in HFF assessed as reduction of ycf24/UPRT genes copy number ratio at 1 uM treated for 48 hrs immediately after infection followed by reinoculated into fresh HFF monolayers measured after 48 hrs by RT-PCR analysis; format: functional
Method in brief: (§5)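 Tachyzoites were seeded on confluent HFF in 6-well plates at 2×10^5 per well, in DMEM with 10% FBS and 1% PS at 37 °C, 5% CO2. Harvested tachyzoites were reinoculated into fresh HFF without drug for a second cycle. Parasites were pelleted by centrifugation and the plastid ycf24 to nuclear UPRT copy ratio was read by qPCR (40 cycles, 94 °C 3 s / 60 °C 30 s). At least triplicate.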

[8] = test system: Toxoplasma gondii; test: Antiparasitic activity against green fluorescent protein expressing […] deficient Toxoplasma gondii RH infected in HFF at 5 uM treated immediately after infection measured after 48 hrs; format: functional, organism-based
Method in brief: (§6)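 GFP-expressing RHΔhxgprt tachyzoites were grown on HFF on glass coverslips in 12-well plates (2×10^4/well). Compound was added either with the parasites ("0h", 48 h) or after a 6 h pre-infection and medium change ("6h", 42 h). Parasites per vacuole were counted by fluorescence microscopy in at least 50 random vacuoles per well. Three independent experiments.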

[9] = test system: Toxoplasma gondii; test: Antiparasitic activity against green fluorescent protein expressing […] deficient Toxoplasma gondii RH infected in HFF assessed as decrease in density of parasitophorous vacuoles at 10 uM treated immediately after infection measured after 24 hrs by microscopic analysis; format: functional, organism-based
Method in brief: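 GFP T. gondii RHΔhxgprt in HFF, compound (10 μM) added either with the inoculum ("0h") or after 6 h pre-infection and washing ("6h"); vacuoles per microscope field scored at 24 h, at least 20 random fields from each of three experiments.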

[10] = test system: Toxoplasma gondii; test: Antiparasitic activity against green fluorescent protein expressing […] deficient Toxoplasma gondii RH infected in HFF assessed as parasite doubling time at 5 uM treated immediately after infection measured after 48 hrs; format: functional; method in brief: as §1
[11] = test system: Toxoplasma gondii; test: Antiparasitic activity against Toxoplasma gondii 2F-1 expressing yellow fluorescent protein infected in HFF after 4 days; format: functional, organism-based; conditions: 2F-1, 96 h
[12] = test system: Toxoplasma gondii; test: Antiparasitic activity against green fluorescent protein expressing […] deficient Toxoplasma gondii RH infected in HFF at 5 uM treated 6 hrs after infection measured after 48 hrs; format: functional, organism-based; method in brief: as §6
[13] = test system: Toxoplasma gondii; test: Antiparasitic activity against clindamycin-resistant Toxoplasma gondii 4 infected in HFF assessed as reduction of ycf24/UPRT genes copy number ratio at 10 uM treated for 48 hrs immediately after infection followed by reinoculated into fresh HFF monolayers measured after 48 hrs by RT-PCR analysis; format: functional; method in brief: as §4
[14] = test system: Toxoplasma gondii; test: Antiparasitic activity against green fluorescent protein expressing […] deficient Toxoplasma gondii RH infected in HFF assessed as reduction of ycf24/UPRT genes copy number ratio at 0.1 uM treated for 48 hrs immediately after infection followed by reinoculated into fresh HFF monolayers measured after 48 hrs by RT-PCR analysis; format: functional; method in brief: as §4
[15] = test system: Toxoplasma gondii; test: Antiparasitic activity against clindamycin-resistant Toxoplasma gondii 4 infected in HFF assessed as reduction of ycf24/UPRT genes copy number ratio at 10 uM treated for 48 hrs after 6 hrs infection followed by reinoculated into fresh HFF monolayers measured after 48 hrs by RT-PCR analysis; format: functional; method in brief: as §2
[16] = test system: Toxoplasma gondii; test: Antiparasitic activity against green fluorescent protein expressing hwgprt deficient Toxoplasma gondii RH at 5 uM treated immediately after infection for 48 hrs followed by reinoculated into fresh HFF monolayers measured after 48 hrs; format: functional, organism-based; method in brief: as §3
[17] = test system: HFF; test: Cytotoxicity against HFF after 48 hrs by MTS assay; format: cell-based; conditions: human
Method in brief: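 Low-passage HFF seeded in 96-well plates and incubated 24h at 37 °C, then exposed to varying macrolide concentrations for 2 days; medium replaced with fresh medium plus MTS, 4h at 37 °C, absorbance 490 nm; CC50 = dose reducing viability by 50%.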

[18] = test system: Toxoplasma gondii; test: Antiparasitic activity against yellow fluorescent protein expressing Toxoplasma gondii 2F-1 treated 6 hrs after infection for 42 hrs followed by reinoculated into fresh HFF monolayers measured after 48 hrs; format: functional, organism-based; method in brief: as §3
[19] = test system: Toxoplasma gondii; test: Antiparasitic activity against clindamycin-resistant Toxoplasma gondii 4 infected in HFF assessed as reduction of ycf24/UPRT genes copy number ratio at 1 uM treated for 48 hrs after 6 hrs infection followed by reinoculated into fresh HFF monolayers measured after 48 hrs by RT-PCR analysis; format: functional
[20] = test system: Bacillus subtilis; test: Antibacterial activity against Bacillus subtilis; format: functional
[21] = test system: Toxoplasma gondii; test: Antiparasitic activity against green fluorescent protein expressing hwgprt deficient Toxoplasma gondii RH infected in HFF assessed as reduction of ycf24/UPRT genes copy number ratio at 1 uM treated for 48 hrs after 6 hrs infection followed by reinoculated into fresh HFF monolayers measured after 48 hrs by RT-PCR analysis; format: functional
[22] = test system: Toxoplasma gondii; test: Antiparasitic activity against green fluorescent protein expressing hwgprt deficient Toxoplasma gondii RH infected in HFF assessed as reduction of ycf24/UPRT genes copy number ratio at 10 uM […] followed by reinoculated into fresh HFF monolayers measured after 48 hrs by RT-PCR analysis; format: functional
[23] = test system: Toxoplasma gondii; test: Antiparasitic activity against yellow fluorescent protein expressing Toxoplasma gondii 2F-1 infected in HFF treated 6 hrs after infection measured after 48 hrs; format: functional, organism-based
[24] = test system: Toxoplasma gondii; test: Antiparasitic activity against yellow fluorescent protein expressing Toxoplasma gondii 2F-1 infected in HFF treated immediately after infection measured after 48 hrs; format: functional, organism-based; conditions: 2F-1, 48 h
[25] = test system: Toxoplasma gondii; test: Antiparasitic activity against green fluorescent protein expressing […] deficient Toxoplasma gondii RH infected in HFF assessed as reduction of ycf24/UPRT genes copy number ratio at 1 uM treated for 48 hrs immediately after infection followed by reinoculated into fresh HFF monolayers measured after 48 hrs by RT-PCR analysis; format: functional; method in brief: as §5
[26] = test system: Toxoplasma gondii; test: Antiparasitic activity against green fluorescent protein expressing hwgprt deficient Toxoplasma gondii RH at 5 uM treated 6 hrs after infection for 42 hrs followed by reinoculated into fresh HFF monolayers measured after 48 hrs; format: functional, organism-based; method in brief: as §3

Work on `CC[C@H]1OC(=O)[C@H](C)[C@@H](O[C@H]2C[C@@](C)(OC)[C@@H](O)[C@H](C)O2)[C@H](C)[C@@H](O[C@@H]2O[C@H](C)C[C@H](N(C)C)[C@H]2O)[C@](C)(O)C[C@@H](C)CN(Cc2ccccc2)[C@H](C)[C@@H](O)[C@]1(C)O` yielded a Time [1] of over 16 h, a Ratio [2] of 13 and a Ratio [3] of 17. The IC50 [4] was 0.5 µM, the Ratio [5] was 23 and the Ratio [6] was 15. The Ratio [7] was 8, the Activity [8] was “Active” and the Activity [9] was “Active”. For the same compound, the Time [10] was 9.5 h, the IC50 [11] was 2 µM and the Activity [12] was “Active”. For the same compound, the Ratio [13] was 11, the Ratio [14] was 13 and the Ratio [15] was 5. The Activity [16] was “Active”, the CC50 [17] was 32 µM and the IC50 [18] was 0.5 µM. It also gave a Ratio [19] of 3, an MIC [20] of 0.3 µM (≈ 0.248 µg/mL) and a Ratio [21] of 5. The Ratio [22] was 6, the IC50 [23] was 9 µM and the IC50 [24] was 5 µM. The Ratio [25] was 7 and the Activity [26] was “Active”.
